Test results reported in ChEMBL document CHEMBL1156265, “Furo[2,3-b]pyridine-based cannabinoid-1 receptor inverse agonists: synthesis and biological evaluation. Part 1” (Bioorg Med Chem Lett, 2010).
Activity calls are given as the source filed them. The calls are words filed in the database; no cut-off is given here.

What was measured:
Rattus norvegicus [1] = test: Reduction of body weight in rat at 1 mg/kg, po after 13 days relative to control; format: functional; set-up: scale not given: the % may be the effect or the level left
Outline: (§1)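 Chronic study in diet-induced obese rats with daily oral dosing at 1 mg/kg (for some compounds 0.1 and 0.3 mg/kg as well). Body weight change and cumulative food intake suppression were measured relative to vehicle. The 14-day study ended 18 h after the day-14 dose; one study ended on day 13.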

Rattus norvegicus [2] = test: Suppression of cumulative food intake in rat at 1 mg/kg, po after 13 days relative to control; format: functional; outline: as §1
Rattus norvegicus [3] = test: Reduction of body weight in DIO rat assessed as weight change at 1 mg/kg, po daily measured 18 hrs post dose on day 13; format: functional; set-up: scale not given: the % may be the effect or the level left; outline: as §1
Plasma [4] = test: Drug level in CD1 mouse plasma at 100 mg/kg, po; format: ADME, organism-based; set-up: dose 100 mg/kg, route oral; details: in vivo, read-out: Drug uptake
[5] = Bioavailability in rat; format: ADME, organism-based; details: in vivo
Canis familiaris [6] = test: Toxicity in anesthetized dog assessed as change in ECG intervals up to 10 mg/kg, iv relative to control; format: organism-based, Canis lupus familiaris; set-up: dose 10 mg/kg, route intravenous; details: in vivo
Outline: (§2)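 Anesthetized dogs received a cumulative IV infusion of 1, 3 and 10 mg/kg, each dose infused over 30 min. Mean arterial pressure, heart rate and ECG intervals including QTc were compared with vehicle-treated animals. Plasma drug level was measured at the end of infusion.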

Plasma [7] = test: Drug level in CD1 mouse plasma at 30 mg/kg, po; format: ADME, organism-based; set-up: dose 30 mg/kg, route oral; details: in vivo, read-out: Drug uptake
Brain [8] = test: Drug level in CD1 mouse brain at 30 mg/kg, po; format: ADME, organism-based; set-up: dose 30 mg/kg, route oral; details: in vivo, read-out: Drug uptake
[9] = Metabolic stability in rat urine assessed as compound recovery at 1 mg/kg; format: ADME, organism-based; set-up: dose 1 mg/kg; details: read-out: Activity
Outline: (§3)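 Radioactivity excreted in bile and urine measured as percent of dose.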

Rattus norvegicus [10] = test: Reduction of body weight in DIO rat assessed as weight change at 1 mg/kg, po daily measured 18 hrs post dose on day 14; format: functional; outline: as §1
[11] = Bioavailability in dog; format: ADME, organism-based, Canis lupus familiaris; details: in vivo
Outline: (§4)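 PK in dog and rhesus macaque. Bioavailability, plasma clearance (mL/min/kg) and terminal half-life derived from plasma drug levels.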

Rattus norvegicus [12] = test: Suppression of cumulative food intake in rat at 1 mg/kg, po relative to control; format: functional; outline: as §1
Brain [13] = test: Drug level in CD1 mouse brain at 100 mg/kg, po; format: ADME, organism-based; set-up: dose 100 mg/kg, route oral; details: in vivo, read-out: Drug uptake
[14] = Drug level in rat plasma at 1 mg/kg, iv after 4 hrs; format: ADME, organism-based; set-up: dose 1 mg/kg, route intravenous; details: read-out: Drug uptake
Rattus norvegicus [15] = test: Reduction of body weight in DIO rat assessed as weight change at 1 mg/kg, po after 18 hrs; format: functional
Outline: (§5)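 Acute study in diet-induced obese rats. A single oral dose was given and rats were monitored for 18 h. Food intake suppression and body weight change were measured relative to vehicle-treated controls.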

[16] = Half life in rat; format: ADME, organism-based; details: in vivo
Rattus norvegicus [17] = test: Reduction of body weight in rat at 1 mg/kg, po relative to control; format: functional; set-up: scale not given: the % may be the effect or the level left; outline: as §1
Mus musculus [18] = test: Toxicity in CD1 mouse assessed as ataxia at 100 mg/kg, po; format: organism-based; set-up: dose 100 mg/kg, route oral; details: in vivo
[19] = Metabolic stability in rat bile assessed as compound recovery at 1 mg/kg; format: ADME, organism-based; set-up: dose 1 mg/kg; details: read-out: Activity; outline: as §3
[20] = molecular target: Voltage-gated inwardly rectifying potassium channel KCNH2 (Homo sapiens, UniProt Q12809); test: Inhibition of human ERG potassium channel
[21] = Plasma clearance in dog; format: ADME, organism-based, Canis lupus familiaris; outline: as §4
Mus musculus [22] = test: Reduction of body weight in Cnr1+/+ C57BL/6 mouse at 1 mg/kg, po measured for 18 hrs; format: functional
Outline: (§6)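 The overnight food intake study used ad libitum fed male mice aged 14–16 weeks, Cnr1+/+ (n = 10) and Cnr1−/− (n = 7). Mice received a single oral dose of 1 mg/kg. Food intake and body weight change were measured over 18 h relative to vehicle-treated mice.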

[23] = Half life in dog; format: ADME, organism-based, Canis lupus familiaris; details: in vivo; outline: as §4
Canis familiaris [24] = test: Toxicity in anesthetized dog assessed as change in heart rate up to 10 mg/kg, iv relative to control; format: organism-based, Canis lupus familiaris; set-up: dose 10 mg/kg, route intravenous; details: in vivo; outline: as §2
[25] = Bioavailability in rhesus monkey; format: ADME, organism-based, Macaca mulatta; details: in vivo; outline: as §4
Canis familiaris [26] = test: Toxicity in anesthetized dog assessed as change in mean arterial pressure up to 10 mg/kg, iv relative to control; format: organism-based, Canis lupus familiaris, Artery; set-up: dose 10 mg/kg, route intravenous; details: in vivo; outline: as §2
Rattus norvegicus [27] = test: Suppression of food intake in DIO rat at 1 mg/kg, po measured 18 hrs post dose on day 14 relative to control
Rattus norvegicus [28] = test: Reduction of body weight in DIO rat assessed as weight change at 1 mg/kg, po after 2 weeks; format: functional, organism-based; set-up: dose 1 mg/kg
Outline: (§7)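 DIO rats were dosed orally once daily for 2 weeks at 0.1, 0.3 or 1 mg/kg. Body weight change (g) was compared with vehicle, and the study ended 18 h after the day-14 dose.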

[29] = Plasma clearance in rat; format: ADME, organism-based
[30] = Inhibition of rat GABAA receptor
Outline: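 Rat GABA_A ligand-gated ion-channel binding, run within a 175-assay radioligand binding and enzymatic screening panel. IC50 estimated.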

Mus musculus [31] = test: Toxicity in CD1 mouse assessed as hyperactive response at 100 mg/kg, po; format: organism-based; set-up: dose 100 mg/kg, route oral; details: in vivo
[32] = Drug level in rat brain at 1 mg/kg, iv after 4 hrs; format: ADME, organism-based; set-up: dose 1 mg/kg, route intravenous; details: read-out: Drug uptake
Rattus norvegicus [33] = test: Toxicity in Sprague-Dawley rat at 30 mg/kg, po by rotarod test; format: organism-based; set-up: dose 30 mg/kg, route oral; details: in vivo
Outline: (§8)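 Male Sprague Dawley rats dosed orally at 30 mg/kg. Motor coordination assessed on rotarod, with plasma and brain drug levels measured.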

Cytochrome P450 1A2 = molecular target: T1, Cytochrome P450 1A2 (Homo sapiens, UniProt P05177); test: Inhibition of CYP1A2; format: ADME
T1 sequence (P05177 whole entry): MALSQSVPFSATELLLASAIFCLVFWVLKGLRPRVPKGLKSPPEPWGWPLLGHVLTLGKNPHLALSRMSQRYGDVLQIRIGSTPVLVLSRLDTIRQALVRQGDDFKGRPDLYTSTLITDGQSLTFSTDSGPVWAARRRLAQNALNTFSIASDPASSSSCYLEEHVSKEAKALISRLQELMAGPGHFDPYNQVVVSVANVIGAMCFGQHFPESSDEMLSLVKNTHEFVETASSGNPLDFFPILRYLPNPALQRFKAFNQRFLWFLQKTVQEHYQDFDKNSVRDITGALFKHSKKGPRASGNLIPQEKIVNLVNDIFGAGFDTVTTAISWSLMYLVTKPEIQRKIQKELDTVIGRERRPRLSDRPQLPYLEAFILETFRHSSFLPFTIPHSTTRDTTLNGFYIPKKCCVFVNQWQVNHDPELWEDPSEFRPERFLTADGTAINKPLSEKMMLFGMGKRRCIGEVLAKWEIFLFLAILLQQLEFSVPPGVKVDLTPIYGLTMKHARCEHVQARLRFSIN
Outline: (§9)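 Inhibition of cytochrome P450 isoforms CYP3A4, CYP2C9, CYP2D6, CYP2C19 and CYP1A2, reported as IC50 in µM.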

Cytochrome P450 2D6 = Cytochrome P450 2D6 (Homo sapiens, UniProt P10635); test: Inhibition of CYP2D6; format: ADME; outline: as §9
Mus musculus [34] = test: Suppression of food intake in Cnr1+/+ C57BL/6 mouse at 1 mg/kg, po measured for 18 hrs by overnight food intake study; format: functional; outline: as §6
Cytochrome P450 3A4 = Cytochrome P450 3A4 (Homo sapiens, UniProt P08684); test: Inhibition of CYP3A4; format: ADME; outline: as §9
[35] = Plasma clearance in rhesus monkey; format: ADME, organism-based, Macaca mulatta; outline: as §4
Rattus norvegicus [36] = test: Suppression of food intake in DIO rat at 1 mg/kg, po relative to control; format: functional; outline: as §5
Rattus norvegicus [37] = test: Reduction of body weight in DIO rat assessed as weight change at 0.1 mg/kg, po after 2 weeks; format: functional, organism-based; set-up: dose 0.1 mg/kg; outline: as §7
Canis familiaris [38] = test: Plasma concentration in anesthetized dog at up to 10 mg/kg, iv measured at the end of infusion; format: ADME, organism-based, Canis lupus familiaris; set-up: dose 10 mg/kg, route intravenous; details: in vivo; outline: as §2
Cytochrome P450 2C9 = Cytochrome P450 2C9 (Homo sapiens, UniProt P11712); test: Inhibition of CYP2C9; format: ADME; outline: as §9
[39] = molecular target: GABA-A receptor; agonist GABA site; test: Partial agonist activity at human alpha-1-beta-3-gamma-2 GABAA receptor expressed in […] cells; format: functional, cell-based
Outline: (§10)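 Whole-cell electrophysiology in Ltk cells expressing human α1β3γ2 GABA_A receptors. EC50 determined, and maximal efficacy expressed relative to the maximum GABA response.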

Cytochrome P450 2C19 = Cytochrome P450 2C19 (Homo sapiens, UniProt P33261); test: Inhibition of CYP2C19; format: ADME; outline: as §9
Plasma [40] = test: Drug level in Sprague-Dawley rat plasma at 30 mg/kg, po; format: ADME, organism-based; set-up: dose 30 mg/kg, route oral; details: in vivo, read-out: Drug uptake; outline: as §8
Rattus norvegicus [41] = test: Reduction of body weight in DIO rat assessed as weight change at 0.3 mg/kg, po after 2 weeks; format: functional, organism-based; set-up: dose 0.3 mg/kg; outline: as §7
Brain [42] = test: Drug level in Sprague-Dawley rat brain at 30 mg/kg, po; format: ADME, organism-based; set-up: dose 30 mg/kg, route oral; details: in vivo, read-out: Drug uptake; outline: as §8
[43] = Ratio of drug level in brain to plasma in rat at 1 mg/kg, iv after 4 hrs; format: ADME, organism-based; set-up: dose 1 mg/kg, route intravenous
[44] = Half life in rhesus monkey; format: ADME, organism-based, Macaca mulatta; details: in vivo; outline: as §4
[45] = molecular target: GABA-A receptor; alpha-1/beta-3/gamma-2 (Homo sapiens) (UniProt P14867+P18507+P28472); test: Partial agonist activity at human alpha-1-beta-3-gamma-2 GABAA receptor expressed in […] cells at 3 uM; format: functional, cell-based; outline: as §10

Sequence of Cytochrome P450 3A4 (P08684 whole entry): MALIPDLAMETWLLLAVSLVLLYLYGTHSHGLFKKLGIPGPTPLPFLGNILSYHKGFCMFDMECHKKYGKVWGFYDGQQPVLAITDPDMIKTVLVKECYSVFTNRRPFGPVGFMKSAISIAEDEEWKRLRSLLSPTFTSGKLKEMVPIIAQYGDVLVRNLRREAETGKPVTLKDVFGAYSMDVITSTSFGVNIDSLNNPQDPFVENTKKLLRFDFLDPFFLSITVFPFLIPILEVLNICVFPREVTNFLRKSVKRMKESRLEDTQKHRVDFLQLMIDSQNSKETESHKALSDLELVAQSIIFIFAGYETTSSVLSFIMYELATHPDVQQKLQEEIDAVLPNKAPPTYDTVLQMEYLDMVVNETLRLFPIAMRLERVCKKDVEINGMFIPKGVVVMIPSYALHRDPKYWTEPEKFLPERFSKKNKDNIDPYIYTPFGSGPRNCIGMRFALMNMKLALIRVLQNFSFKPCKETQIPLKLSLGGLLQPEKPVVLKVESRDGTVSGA
Sequence of Cytochrome P450 2D6 (P10635 whole entry): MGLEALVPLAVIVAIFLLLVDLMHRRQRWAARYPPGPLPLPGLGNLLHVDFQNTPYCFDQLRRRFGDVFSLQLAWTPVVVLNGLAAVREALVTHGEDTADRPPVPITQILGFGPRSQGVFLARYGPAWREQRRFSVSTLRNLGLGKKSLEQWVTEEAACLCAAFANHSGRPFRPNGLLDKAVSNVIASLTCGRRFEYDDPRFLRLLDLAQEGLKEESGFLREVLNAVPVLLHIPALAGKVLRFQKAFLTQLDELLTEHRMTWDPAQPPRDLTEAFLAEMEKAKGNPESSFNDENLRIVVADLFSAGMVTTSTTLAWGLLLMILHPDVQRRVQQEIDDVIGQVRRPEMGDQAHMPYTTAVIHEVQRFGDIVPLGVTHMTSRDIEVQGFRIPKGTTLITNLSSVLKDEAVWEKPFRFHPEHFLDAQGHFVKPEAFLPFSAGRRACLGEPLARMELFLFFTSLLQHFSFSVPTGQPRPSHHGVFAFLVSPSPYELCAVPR
Sequence of Cytochrome P450 2C9 (P11712 whole entry): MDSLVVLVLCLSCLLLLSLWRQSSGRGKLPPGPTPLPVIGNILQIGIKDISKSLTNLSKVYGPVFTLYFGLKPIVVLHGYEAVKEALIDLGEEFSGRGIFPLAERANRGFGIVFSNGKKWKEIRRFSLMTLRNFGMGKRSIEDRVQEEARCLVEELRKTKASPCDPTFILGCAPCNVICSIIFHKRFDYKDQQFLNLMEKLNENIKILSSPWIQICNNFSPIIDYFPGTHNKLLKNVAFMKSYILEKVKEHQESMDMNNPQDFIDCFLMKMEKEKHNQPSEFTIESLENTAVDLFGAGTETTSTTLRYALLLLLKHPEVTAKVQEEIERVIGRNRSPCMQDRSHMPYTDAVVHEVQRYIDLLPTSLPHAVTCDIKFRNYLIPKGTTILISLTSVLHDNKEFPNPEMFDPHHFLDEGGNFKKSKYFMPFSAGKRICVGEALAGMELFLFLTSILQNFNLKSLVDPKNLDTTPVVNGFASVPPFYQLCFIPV
Sequence of Cytochrome P450 2C19 (P33261 whole entry): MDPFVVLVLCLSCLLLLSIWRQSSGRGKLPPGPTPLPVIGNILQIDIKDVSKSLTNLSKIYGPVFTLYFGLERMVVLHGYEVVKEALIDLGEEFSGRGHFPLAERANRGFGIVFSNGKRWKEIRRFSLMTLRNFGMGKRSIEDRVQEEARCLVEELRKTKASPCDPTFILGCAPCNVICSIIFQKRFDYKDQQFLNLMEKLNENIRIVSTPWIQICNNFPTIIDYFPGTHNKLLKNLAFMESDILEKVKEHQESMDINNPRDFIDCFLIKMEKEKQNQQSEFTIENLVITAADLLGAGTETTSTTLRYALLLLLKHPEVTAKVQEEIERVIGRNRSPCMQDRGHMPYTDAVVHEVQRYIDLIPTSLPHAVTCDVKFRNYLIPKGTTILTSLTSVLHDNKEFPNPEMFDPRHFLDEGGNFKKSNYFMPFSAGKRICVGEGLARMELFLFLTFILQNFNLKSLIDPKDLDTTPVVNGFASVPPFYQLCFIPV
Sequence of Voltage-gated inwardly rectifying potassium channel KCNH2 (Q12809 whole entry): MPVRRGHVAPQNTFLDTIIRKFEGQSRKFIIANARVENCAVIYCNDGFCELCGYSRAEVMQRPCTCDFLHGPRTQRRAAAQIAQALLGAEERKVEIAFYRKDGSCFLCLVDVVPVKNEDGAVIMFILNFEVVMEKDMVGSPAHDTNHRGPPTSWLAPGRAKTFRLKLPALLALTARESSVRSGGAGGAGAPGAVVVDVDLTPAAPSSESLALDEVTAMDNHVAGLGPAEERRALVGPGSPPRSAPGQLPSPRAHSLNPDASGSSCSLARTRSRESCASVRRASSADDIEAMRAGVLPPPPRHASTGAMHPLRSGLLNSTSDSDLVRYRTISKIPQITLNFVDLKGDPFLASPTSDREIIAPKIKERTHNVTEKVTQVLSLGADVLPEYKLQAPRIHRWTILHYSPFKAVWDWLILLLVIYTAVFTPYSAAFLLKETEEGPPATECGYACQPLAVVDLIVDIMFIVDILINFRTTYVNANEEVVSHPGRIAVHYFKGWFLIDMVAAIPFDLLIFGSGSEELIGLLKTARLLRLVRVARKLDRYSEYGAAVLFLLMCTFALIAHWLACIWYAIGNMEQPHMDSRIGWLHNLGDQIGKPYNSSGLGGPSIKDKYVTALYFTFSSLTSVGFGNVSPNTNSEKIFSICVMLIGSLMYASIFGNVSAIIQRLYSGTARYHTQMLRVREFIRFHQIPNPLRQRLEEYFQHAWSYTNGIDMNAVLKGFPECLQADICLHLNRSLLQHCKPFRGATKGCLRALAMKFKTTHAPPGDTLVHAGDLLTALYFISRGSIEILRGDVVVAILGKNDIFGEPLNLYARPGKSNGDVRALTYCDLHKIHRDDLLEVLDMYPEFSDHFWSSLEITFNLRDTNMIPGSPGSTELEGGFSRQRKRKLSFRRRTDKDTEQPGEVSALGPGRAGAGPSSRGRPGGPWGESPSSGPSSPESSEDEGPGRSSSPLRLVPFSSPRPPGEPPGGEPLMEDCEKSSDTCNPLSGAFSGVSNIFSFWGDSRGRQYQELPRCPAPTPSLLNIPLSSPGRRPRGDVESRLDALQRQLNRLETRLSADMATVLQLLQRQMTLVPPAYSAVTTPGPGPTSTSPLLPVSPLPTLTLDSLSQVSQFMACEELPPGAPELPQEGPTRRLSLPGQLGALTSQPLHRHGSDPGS

## C[C@H](NC(=O)C(C)(C)Oc1ccc(C(F)(F)F)cn1)[C@@H](Cc1ccc(Cl)cc1)c1cccc(C#N)c1 [TARANABANT]
Rattus norvegicus [1]
  Activity: 6%
Rattus norvegicus [2]
  Activity: 21%
Rattus norvegicus [3]
  Activity: 6%

## CC(C)(O)C(=O)c1oc2nc(-c3ccccc3Cl)c(-c3ccc(Cl)cc3)cc2c1NC(=O)CO
Plasma [4]
  concentration: 24000 nM
[5]
  bioavailability: 64%
Canis familiaris [6]
  Activity: Non-toxic
Plasma [7]
  concentration: 7000 nM
Brain [8]
  concentration: 2300 nM
[9]
  dose excreted: 5%
Rattus norvegicus [10]
  Activity: -2 g
[11]
  bioavailability: 9%
Rattus norvegicus [12]
  Activity: 24%
Brain [13]
  concentration: 6500 nM
[14]
  concentration at 4 h: 147 nM
Rattus norvegicus [15]
  Activity: -7 g
[16]
  half-life: 7.5 h
Rattus norvegicus [17]
  Activity: 4.3%
Mus musculus [18]
  Activity: Toxic
[19]
  dose excreted: 87%
[20]
  IC50: 6.6 µM
[21]
  clearance: 33 mL/min/kg
Mus musculus [22]
  Activity: -0.79 g
[23]
  half-life: 1.8 h
Canis familiaris [24]
  Activity: Non-toxic
[25]
  bioavailability: 50%
Canis familiaris [26]
  Activity: Non-toxic
Rattus norvegicus [27]
  Activity: 24%
Rattus norvegicus [28]
  Activity: Active
[29]
  clearance: 8.6 mL/min/kg
[30]
  IC50: 1.8 µM
Mus musculus [31]
  Activity: Toxic
[32]
  concentration at 4 h: 94 nM
Rattus norvegicus [33]
  Activity: Non-toxic
Cytochrome P450 1A2
  IC50: > 100 µM
Cytochrome P450 2D6
  IC50: 73 µM
Mus musculus [34]
  Activity: 53%
Cytochrome P450 3A4
  IC50: 98 µM
[35]
  clearance: 2.1 mL/min/kg
Rattus norvegicus [36]
  Activity: 47%
Rattus norvegicus [37]
  Activity: inactive
Canis familiaris [38]
  concentration: 50000 nM
Cytochrome P450 2C9
  IC50: 17 µM
[39]
  EC50: 0.7 µM
Cytochrome P450 2C19
  IC50: 43 µM
Plasma [40]
  concentration: 500 nM
Rattus norvegicus [41]
  Activity: Active
Brain [42]
  concentration: 500 nM
[43]
  Kp at 4 h: 0.64
[44]
  half-life: 17 h
[45]
  Efficacy: 18%
